According to ChEMBL document CHEMBL3407462, “Further insights into the SAR of α-substituted cyclopropylamine derivatives as inhibitors of histone demethylase KDM1A” (Eur J Med Chem, 2015):
The source made the active and inactive calls. The calls are words filed in the database; no cut-off is given here.

Biological target: LSD1/CoREST complex (Homo sapiens, UniProt O60341)
Assay: Inhibition of human recombinant KDM1A/CoREST complex expressed in Escherichia coli using mono-methylated H3-K4 peptide containing 21 amino acids as substrate preincubated for 15 mins followed by substrate addition measured for 12 mins by fluorescence assay
In short: (§1)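 KDM1A/CoREST co-purified from E. coli as separate proteins; 20 nM complex preincubated 15 min at RT with inhibitor, 50 µM Amplex UltraRed and 0.023 µM HRP in 50 mM Tris-HCl pH 8.0, 0.05 mg/ml BSA. Reaction started with 4.5 µM H3K4me1 21-mer peptide. H2O2 release read by fluorescence (ex 510/em 595 nm) for 12 min, aerobic. Tested twice in duplicate; IC50 reported.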

Row | SMILES | IC50 [nM]
1 | CC[C@]1(N)C[C@@H]1c1cccc(F)c1 (mixture of isomers) | 79
2 | N[C@@]1(Cc2ccccc2)C[C@@H]1c1ccc(Cl)cc1 (mixture of isomers) | 230
3 | CC[C@]1(N)C[C@@H]1c1cccc(Br)c1 (racemic) | 31
4 | CC[C@]1(N)C[C@@H]1c1ccccc1Br (mixture of isomers) | 350
5 | CC[C@]1(N)C[C@@H]1c1ccc(OC(F)(F)F)cc1 (racemic) | 1160
6 | N[C@@]1(Cc2ccc3ccccc3c2)C[C@@H]1c1cccc(Br)c1 (racemic) | 251
7 | N[C@@]1(c2ccccc2)C[C@@H]1c1ccc(Br)cc1 (racemic) | 47
8 | CC[C@]1(N)C[C@@H]1c1ccc(F)cc1 (mixture of isomers) | 1020
9 | N[C@@]1(CCc2ccccc2)C[C@@H]1c1cccc(Br)c1 (mixture of isomers) | 94
10 | N[C@@]1(Cc2ccccc2)C[C@@H]1c1ccc(Br)cc1 (racemic) | 187
11 | CC[C@]1(N)C[C@@H]1c1ccccc1Cl (racemic) | 258
12 | CC[C@]1(N)C[C@@H]1c1cccc(OC)c1 (mixture of isomers) | 123
13 | N[C@@]1(c2ccccc2)C[C@@H]1c1ccc(Cl)cc1 (mixture of isomers) | 554
14 | N[C@@]1(CCc2ccccc2)C[C@@H]1c1ccc(Br)cc1 (racemic) | 101
15 | N[C@@]1(Cc2ccc3ccccc3c2)C[C@@H]1c1ccc(Cl)cc1 (racemic) | 263
16 | CC[C@]1(N)C[C@@H]1c1ccc(Br)cc1 (mixture of isomers) | 121
17 | N[C@@]1(Cc2ccccc2)C[C@@H]1c1ccc(F)cc1 (mixture of isomers) | 1050
18 | N[C@@]1(Cc2ccc3ccccc3c2)C[C@@H]1c1ccc(Br)cc1 (mixture of isomers) | 279
19 | N[C@@]1(CCc2ccccc2)C[C@@H]1c1ccc(F)cc1 (mixture of isomers) | 173
20 | CC[C@]1(N)C[C@@H]1c1ccc(Br)c(F)c1 (racemic) | 35
21 | CC[C@]1(N)C[C@@H]1c1ccc(Cl)cc1 (mixture of isomers) | 178
22 | N[C@@]1(CCc2ccccc2)C[C@@H]1c1ccc(Cl)cc1 (racemic) | 96
23 | CC[C@]1(N)C[C@@H]1c1cccc(Cl)c1 (racemic) | 38
24 | CC[C@]1(N)C[C@@H]1c1ccccc1F (racemic) | 352
25 | N[C@@]1(Cc2ccc3ccccc3c2)C[C@@H]1c1cccc(Cl)c1 (racemic) | 158
26 | CC[C@]1(N)C[C@@H]1c1ccc(C(F)(F)F)cc1 (racemic) | 248
27 | N[C@@]1(Cc2ccc3ccccc3c2)C[C@@H]1c1ccc(F)cc1 (racemic) | 642
28 | CC[C@]1(N)C[C@@H]1c1cccc(C(F)(F)F)c1 (racemic) | 118

Biological target: LSD1/CoREST complex (Homo sapiens) (UniProt O60341+Q9UKL0)
Sequence (Q9UKL0 whole entry, looked up, other chains not shown): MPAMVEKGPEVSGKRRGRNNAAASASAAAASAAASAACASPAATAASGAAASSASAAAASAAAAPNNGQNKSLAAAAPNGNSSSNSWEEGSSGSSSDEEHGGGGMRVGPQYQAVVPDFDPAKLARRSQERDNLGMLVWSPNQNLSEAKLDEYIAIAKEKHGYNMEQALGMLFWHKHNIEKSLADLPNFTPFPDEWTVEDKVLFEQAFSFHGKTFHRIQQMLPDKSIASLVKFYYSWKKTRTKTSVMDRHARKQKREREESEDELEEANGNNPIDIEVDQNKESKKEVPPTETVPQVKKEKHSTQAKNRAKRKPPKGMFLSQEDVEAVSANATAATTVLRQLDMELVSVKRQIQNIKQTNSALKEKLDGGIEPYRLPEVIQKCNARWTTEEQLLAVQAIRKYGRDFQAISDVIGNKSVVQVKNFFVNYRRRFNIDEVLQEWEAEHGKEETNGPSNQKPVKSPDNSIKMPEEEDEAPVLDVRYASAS
Assay: Inhibition of human recombinant KDM1A/CoREST complex expressed in Escherichia coli using mono-methylated H3-K4 peptide containing 21 amino acids as substrate up to 100 uM preincubated for 15 mins followed by substrate addition measured for 12 mins by fluorescence assay
In short: as §1

Row | inhibition | SMILES
29 | inactive | O=C1NCCN[C@]12C[C@@H]2c1ccccc1
30 | inactive | O=C1COC[C@]2(C[C@H]2c2ccccc2)N1
